Screening data (PubChem BioAssay)
Shown are actives, neighbours in structure and some others; about 3.2% of the full set was active somewhere.
rCAG binder = r(CAG) repeat RNA binding. TO-PRO-1 dye displacement fluorescence. inhibition, % at 3 µM. hit rate 1.3% among 370,000. AID 651821;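 active means inhibition above the plate cutoff, the mean of all test compounds on that plate plus 3 SD, cut at about 35% in these data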;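 further: 0% = DMSO alone and 100% = 100 µM mitoxantrone as full dye displacement; higher means more dye released from RNA so lower well fluorescence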
mABHD4 FP = ABHD4 (mouse) inhibition, primary FP screen | Q8VD66 | hit rate 0.54% among 370,000 | inhibition, % at 8.92 µM | purified mABHD4, FP-Rh probe fluorescence polarization | AID 720543;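 active means inhibition exceeding the mean over every tested compound plus 3 SD, cut at about 30% in these data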;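 further: 0% = plate median of compound wells and 100% = S159A mutant with DMSO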
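Assay system: mouse ABHD4 enzyme, wild type / Also added: fluorescent activity-based probe FP-Rh / Doses: single nominal dose of 8.92 µM, 0.89% DMSO final / Timing: 45 min compound pre-incubation plus 60 min probe step, 25 °C / Signal: FP readout, ex 525 nm / em 598 nm / Control set: S159A mutant/DMSO as 100%, compound-well median as 0%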
LEDGF integ inh = blocks HIV-1 LEDGF/p75-dependent DNA integration; TR-FRET IN-LEDGF/p75 DNA integration, Eu/Cy5; inhibition, % at 3.7 µM; hit rate 0.64% among 370,000; AID 743269;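 active means inhibition above the screen-wide mean plus 3 SD, cut at about 13% in these data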;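 further: signal is the Cy5 over europium emission ratio at 671 and 618 nm; 0% = plate median of compound wells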
PRMT1 FP inh = inhibitors of human PRMT1; Q99873; recombinant PRMT1, activity-based probe fluorescence polarization; inhibition, % at 2.79 µM; hit rate 1.3% among 370,000;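 active means inhibition above about 21% made by adding two undisclosed values, limit read from the data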
HTRA1 inhibitor = inhibitors of human serine peptidase HTRA1; hit rate 0.5% among 340,000; recombinant HTRA1, FP-rhodamine activity-based probe, fluorescence polarization; inhibition, % at 5.96 µM; Q92743; AID 504803; in the data active means inhibition above about 36%;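 further: 0% = enzyme with DMSO and 100% = wells lacking enzyme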
Target sequence (Q92743 whole entry, looked up): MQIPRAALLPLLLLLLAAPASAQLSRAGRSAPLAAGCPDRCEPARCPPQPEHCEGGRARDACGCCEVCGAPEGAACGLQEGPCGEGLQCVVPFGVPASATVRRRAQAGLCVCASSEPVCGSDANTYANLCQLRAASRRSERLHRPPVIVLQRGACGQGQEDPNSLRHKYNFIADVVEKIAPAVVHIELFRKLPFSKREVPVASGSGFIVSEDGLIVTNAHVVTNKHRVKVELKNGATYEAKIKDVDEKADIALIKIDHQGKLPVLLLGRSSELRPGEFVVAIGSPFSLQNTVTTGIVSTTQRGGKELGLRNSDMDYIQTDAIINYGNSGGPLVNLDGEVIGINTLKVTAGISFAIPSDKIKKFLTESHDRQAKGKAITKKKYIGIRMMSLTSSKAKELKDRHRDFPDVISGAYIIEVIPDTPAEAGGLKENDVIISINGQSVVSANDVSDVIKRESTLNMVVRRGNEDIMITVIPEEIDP
DAGLB inhibitor = diacylglycerol lipase beta (human) inhibition. Q8NCG7. hit rate 0.059% among 340,000. HEK293T DAGLB membrane lysate, EnzChek fluorogenic substrate. inhibition, % at 5.17 µM; in the data active means inhibition above about 34%;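 further: 0% = enzyme with vehicle and 100% = wells lacking enzyme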
HTRA1 conf = HTRA1 (human) inhibition, confirmation. shares compounds with HTRA1 inhibitor. recombinant HTRA1, FP-rhodamine activity-based probe, fluorescence polarization. inhibition, % at 5.96 µM. hit rate 66% among 1,600;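 active means mean inhibition over three repeats above a set limit taken from the earlier primary screen, cut at about 37% in these data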;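 further: 0% = HTRA1 with DMSO and 100% = wells lacking HTRA1; inhibitors block probe binding so polarization drops and inhibition rises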
rCAG bind conf = r(CAG) RNA repeat binding, confirmation | shares compounds with rCAG binder | hit rate 70% among 4,300 | TO-PRO-1 dye displacement fluorescence | inhibition, % at 3 µM;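 active means inhibition above a per-plate cutoff, the mean inhibition of sample wells plus 3 SD, cut at about 35% in these data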;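 further: loss of TO-PRO-1 fluorescence as compound displaces dye from 1x1 AA loop RNA; 0% = DMSO only wells and 100% = 100 µM mitoxantrone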
DNA CAG counter = disrupts DNA CAG TO-PRO-1 complex, flagging rCAG hits | shares compounds with rCAG binder | d(CAG) DNA oligo TO-PRO-1 dye displacement, fluorescence | inhibition, % at 3 µM | hit rate 94% among 4,300 | AID 652068;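 active means inhibition above its plate's cutoff, the mean test-well inhibition plus 3 SD, cut at about 4.8% in these data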;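 further: 0% = DNA dye mix with DMSO and 100% = 100 µM mitoxantrone; hits displace the dye from DNA and so lower well fluorescence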
The depositor's hits bear a star; · = no result given.

SMILES	rCAG binder	mABHD4 FP	LEDGF integ inh	PRMT1 FP inh	HTRA1 inhibitor	DAGLB inhibitor	HTRA1 conf	rCAG bind conf	DNA CAG counter
C/C(=N\Nc1nc(-c2cc(C)ccc2C)cs1)c1cc2c(ccc3ccccc32)oc1=O	47*	15	6	7	53*	9	12	45*	23*
COc1ccc(NS(=O)(=O)c2ccc(OC)c(OC)c2)cc1OC	-3	-2	0	-1	6	-1	·	·	·
CC(=O)Nc1cccc(OC(=O)COc2ccc(Br)cc2)c1	-4	6	-3	-3	-7	-5	·	·	·
CN(c1cccc(NC(=O)c2ccccc2N(C)S(=O)(=O)c2ccccc2)c1)S(C)(=O)=O	-2	2	1	1	-1	-3	·	·	·
Cc1cc(C)cc(N(CC(=O)Nc2cc(C)ccc2C)S(=O)(=O)c2c(C)[nH]c(=O)[nH]c2=O)c1	26	-12	1	-1	5	3	·	·	·
Cc1ccc(NC2=Nc3ccccc3N3C2=Nc2c(c(C)nn2-c2ccccc2)C3c2ccc(O)c(O)c2)cc1 (stereo unspecified)	57*	-23	-4	1	37*	9	55*	63*	42*
COc1ccc(-c2csc(N)n2)cc1	-2	8	-6	4	1	-1	·	·	·
COc1ccc(NC(=O)c2cc3ccccc3cc2O)cc1	46*	28	-4	5	39*	4	3	39*	16*
COc1ccc(C)cc1Nc1nc(-c2c[nH]c3ccccc23)cs1	37*	5	3	10	43*	5	12	20	12*
Cc1cccc(NC(=O)CSc2nc3nc4c(cc3c(=O)n2-c2ccccc2)CCCC4)c1	6	-4	-1	0	-34	0	·	·	·
Cc1cccc(NC2=Nc3ccccc3N3C2=Nc2c(c(C)nn2-c2ccccc2)C3c2ccc(O)c(O)c2)c1 (stereo unspecified)	57*	-9	-7	4	55*	18	56*	48*	34*
COc1cc(/C=C/c2ccc3c(Br)cc(Br)c(O)c3n2)ccc1O	39*	0	1	-1	44*	9	31	39*	20*
COc1ccc(/C=N\NC(=O)c2cc(O)c(O)c(O)c2)cc1COc1ccc(C(=O)OCC(C)C)cc1	50*	7	12	7	58*	12	55*	56*	35*
Cc1c(Cl)cccc1N1C(=O)C(N2C(=O)c3cccc([N+](=O)[O-])c3C2=O)C1c1cccs1 (stereo unspecified)	·	·	·	·	-6	4	·	·	·
O=C1Nc2ccc(Br)cc2C12NNc1ccccc1O2 (stereo unspecified)	61*	28	1	7	49*	23	62*	58*	48*
Cc1ccc2nc(NNC(=O)c3ccc(S(=O)(=O)N4CCc5ccccc5C4)cc3)sc2c1	51*	-1	0	-3	49*	12	26	60*	29*
O=C(N/N=C/c1cc(Br)c(O)c(Br)c1)c1cc2c(ccc3ccccc32)o1	96*	11	9	11	46*	13	49*	78*	46*
O=C(NNC(=O)c1ccccc1O)c1ccc(Cl)c(S(=O)(=O)N2CCc3ccccc32)c1	48*	-26	-7	2	50*	10	50*	52*	19*
O=C1c2cccc3cccc(c23)C(=O)N1/N=C/c1ccc(O)cc1O	2	1	2	-1	1	4	·	·	·
COc1cc(/C=C2\CC/C(=C\c3cc(OC)c(O)c(OC)c3)C2=O)cc(OC)c1O	36*	20	34*	27*	46*	3	55*	40*	15*
Cc1ccc(S(=O)(=O)N2CCOCC2)cc1NC(=O)CNCc1ccccn1	-4	15	-3	4	-2	2	·	·	·
CCOc1ccc2nc(SC3CC(=O)N(c4ccc(OC)cc4)C3=O)sc2c1 (stereo unspecified)	1	5	-3	7	7	-2	·	·	·
